Consider 8 compounds from PMC3381860 (Chemmedchem, 2011).

The test system of series [1] is P. falciparum (3D7). As to the kind of experiment: P. falciparum 3D7 proliferation. Type of series: cell-based, Plasmodium falciparum.
Series [2] concerns P. falciparum HB3 (chloroquine-sensitive). Description: P. falciparum HB3 antiplasmodial activity. The series is classed as cell-based, Plasmodium falciparum. Conditions: read-out: Antiplasmodial activity IC50 HB3.
In another series the test system is heme crystallization. Description: Parasite-free colorimetric heme crystallization inhibition. The following applies: molar equivalents of compound to heme. Type of series: biochemical.
Series [3] deals with P. falciparum Dd2 (chloroquine-resistant). Description: P. falciparum Dd2 antiplasmodial activity. Conditions: read-out: Antiplasmodial activity IC50 Dd2. Type of series: cell-based, Plasmodium falciparum.
Series [4] in a line: Spectrophotometric titration of Fe. Type of series: binding. Summed up:
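Heme (Fe(III)PPIX) titrated with test compound from 1:1 to 16:1 mol equiv compound:heme at 23 °C in 40 % DMSO, 20 mM HEPES, pH 7.4. Soret-band and Q-band absorbance recorded after each addition. Spectra corrected for dilution by subtracting a reference cell.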

A further series deals with J774. Description: Cytotoxicity against uninfected J774 cells. The series is classed as cell-based. Conditions: read-out: Cytotoxicity IC50 J774.
Another series deals with Vero. Description: Cytotoxicity against uninfected Vero cells. Type of series: cell-based. The following applies: for IC50: read-out: Cytotoxicity IC50 Vero, uninfected Vero cells.
Another series relates to HepG2. Description: Cytotoxicity against uninfected HepG2 cells. Type of series: cell-based. Conditions: read-out: Cytotoxicity IC50 HepG2.
Series [5] relates to P. falciparum HB3 (chloroquine-sensitive). Conditions: read-out: Antiplasmodial activity IC50 HB3, ref Hawley et al. [30]; cited from earlier work.
The test system of series [6] is P. falciparum (3D7). Conditions: read-out: Antiplasmodial activity IC50 3D7, ref Hawley et al. [30]; cited from earlier work.
[7] abbreviates: read-out: P. falciparum (3D7) IC50, 3D7 strain.
The mark [8] stands for this setting: read-out: Antiplasmodial activity IC50 3D7, 3D7, chloroquine-sensitive.

Where “and” joins values, the source holds several entries; their conditions need not be identical. Identical values can stand only once. Like-named read-outs stand apart in the source and are kept apart here.

For the compound `CC1=C2Cc3cc(ccc3O)C(=O)O[C@H](C(C)(C)O)CC[C@](C)(O)[C@H](Br)CC[C@]2(C)[C@@H](Br)CC1` [Compound 2, bromophycolide C], the concentration for half-maximal inhibition (IC50) with P. falciparum (3D7) [1] (setting [7]) stood at 56000 nM.

Turning to `C=C(C)[C@@H]1CCC(C)(O)[C@H](Br)CC[C@@]2(C)C(=C(C)CC[C@@H]2Br)Cc2cc(ccc2O)C(=O)O1` (stereo partly shown) [Compound 5, bromophycolide M], the 50% inhibitory concentration (IC50) in the series with P. falciparum (3D7) [1] (setting [7]) amounted to 550 nM.

Take debromophycolide A [Compound 6]: the “P. falciparum (3D7) IC50” value in the series with P. falciparum (3D7) [1] (3D7 strain) was “completely inactive”. Moreover, the half-maximal inhibitory concentration (IC50) in the series with P. falciparum (3D7) [1] (setting [7]) was over 100000 nM.

For the compound `CC1=C2Cc3cc(ccc3O)C(=O)O[C@H](C(C)(C)Br)CC[C@](C)(O)[C@H](Br)CC[C@]2(C)[C@@H](Br)CC1` [Compound 1, bromophycolide A], the IC50 amounted to 493 ± 44 nM in [2]; 377 ± 92 nM in series [3]; 19000 nM with J774; 499 ± 51 nM in the series on P. falciparum (3D7) [1] (setting [8]); 500 nM in the series on P. falciparum (3D7) [1] (setting [7]); 34600 nM in the series with Vero. The 50% inhibitory concentration (IC50) with HepG2 is 21300 nM. In addition, the “Heme crystallization IC50” value in the series with heme crystallization was 2.5 mol equiv and 2.5 ± 0.13 mol equiv. The “association constant log K of Fe^IIIPPIX–compound complex” value in [4] (1:1 complexation model, 40 % DMSO, 20 mM HEPES, pH 7.4) stood at 4.52 ± 0.18. In addition, the “decrease in Soret band (λ 402 nm) absorbance of Fe^IIIPPIX upon titration” value in [4] (40 % DMSO, 20 mM HEPES, pH 7.4) turned out to be 45%. In addition, in series [4] (spectrophotometric titration experiment), the “binding concentration at half-maximum” value worked out at 25 µM.

On to `CCN(CC)Cc1cc(Nc2ccnc3cc(Cl)ccc23)ccc1O` [AMQ, amodiaquine, reference compound], for which the figures for the “Heme crystallization IC50” value in the series on heme crystallization and in the series on heme crystallization (listed as amodiaquine) were 1.2 ± 0.19 mol equiv and 1.2 mol equiv, respectively. Besides, the results for the 50% inhibitory concentration (IC50) (in [5]; in the series with P. falciparum (3D7) [6]) were 8.5 nM and 7.8 nM, respectively.

In the case of `C=C(C)[C@@H]1CC[C@](C)(O)[C@H](Br)CC[C@@]2(C)[C@H](Cc3cc(ccc3O)C(=O)O1)C(=C)CC[C@@H]2Br` [Compound 4, bromophycolide E], the half-inhibitory concentration (IC50) in the series on P. falciparum (3D7) [1] (setting [7]) worked out at 820 nM.

For 18-acetylbromophycolide A [Compound 7], the half-inhibitory concentration (IC50) in [2] was determined as 431 ± 25 nM; in series [3] it was 304 ± 8.4 nM; in the series with J774, 24700 nM; with P. falciparum (3D7) [1] (setting [8]) it was 241 ± 52 nM; with P. falciparum (3D7) [1] (setting [7]), 240 nM; in the series with Vero it was 74000 nM. Also, the IC50 in the series on HepG2 worked out at 38500 nM. Besides, the “Heme crystallization IC50” value in the series on heme crystallization was 2.0 mol equiv and 2.0 ± 0.15 mol equiv. Further, the “decrease in Soret band (λ 402 nm) absorbance of Fe^IIIPPIX upon titration” value in series [4] (40 % DMSO, 20 mM HEPES, pH 7.4) was 25%. Besides, the “fold increase in activity for P. falciparum parasites over mammalian (Vero) cells” value in the series with Vero (selectivity P. falciparum vs Vero) was 300 fold.

For the compound bromophycolide D [Compound 3], in the series with P. falciparum (3D7) [1] (setting [7]), the IC50 came out at 350 nM.

The IC50 is the concentration needed to halve the response being measured.
